MT stabilize HCS – microtubule stabilizers in HeLa cells. AID 2205. actives 0.83% (n = 200,000). HeLa tubulin immunostaining HCS, 24 h; share of cells brighter than vehicle mean+2SD. % tubulin-high responders, % at 10 µM;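 active = plate Z-score above 3 for both tubulin-high and condensed-nucleus cell shares, with cell loss under 80%, at 10 µM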;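 also: anti alpha tubulin signal scored within the nucleus-defined area of each cell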
PKD1 kinase inh – PKD1 (human) kinase inhibition; Q15139; PKD1 kinase fluorescence polarization assay; inhibition, % (concentration not given with the values); actives 0.056% (n = 200,000); AID 797; in the data active = inhibition above about 50%
ABCG2 inh – human ABCG2 inhibition, ABCB1 as counter-screen; IgMXP3 cells, JC-1 efflux, flow cytometry; inhibition, % at 6.6 µM; actives 0.1% (n = 190,000); AID 1325;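 active = inhibition above 80%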;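 also: 0% = DMSO and 100% = nicardipine control wells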
Target sequence (Q9UNQ0 whole entry, looked up): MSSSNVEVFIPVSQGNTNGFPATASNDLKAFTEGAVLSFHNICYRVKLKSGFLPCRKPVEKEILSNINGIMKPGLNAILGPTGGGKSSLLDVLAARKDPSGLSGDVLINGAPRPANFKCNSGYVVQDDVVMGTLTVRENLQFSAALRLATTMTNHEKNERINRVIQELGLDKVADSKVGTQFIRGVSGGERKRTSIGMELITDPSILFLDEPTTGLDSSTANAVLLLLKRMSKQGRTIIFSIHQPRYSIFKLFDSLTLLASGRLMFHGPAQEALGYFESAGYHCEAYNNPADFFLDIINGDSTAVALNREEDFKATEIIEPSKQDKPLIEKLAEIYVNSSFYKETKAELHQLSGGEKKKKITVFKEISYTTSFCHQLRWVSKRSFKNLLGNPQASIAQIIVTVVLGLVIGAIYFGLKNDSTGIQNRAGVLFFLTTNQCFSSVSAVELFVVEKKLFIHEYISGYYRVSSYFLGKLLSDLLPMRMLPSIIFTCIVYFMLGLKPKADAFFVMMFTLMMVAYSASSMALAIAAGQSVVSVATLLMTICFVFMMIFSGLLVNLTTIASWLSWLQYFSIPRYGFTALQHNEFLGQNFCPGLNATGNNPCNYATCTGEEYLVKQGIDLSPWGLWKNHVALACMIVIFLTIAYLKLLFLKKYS
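Test system: IgMXP3 (ABCG2) plus far-red-tagged CCRF-Adr (ABCB1) cells. Reagent: JC-1 dye as substrate. Timing: 10 min exposure at 25 °C with rotation, no wash. Measured by: flow cytometric JC-1 green MFI at 530 nm. Read-out: percent efflux inhibition, scaled nicardipine 100% to DMSO 0%. Control set: nicardipine and DMSO wells.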
b-catenin transl – alters nuclear translocation of beta-catenin in HeLa cells | immunofluorescence imaging | nuclear translocation activity, % at 5 µM | actives 0.3% (n = 190,000) | AID 1665;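 active = nuclear translocation activity above 50% at 5 µM, with a well cell count of 50 or more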;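 also: per-cell ratio of nuclear to cytoplasmic median beta-catenin stain intensity; plate controls were DMSO negative control for no effect and GSK-3 inhibitor IX positive control for full effect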
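Assay system: human HeLa cells, native beta-catenin; doses: 5 µM primary, 0.02–20 µM confirmation; incubation: compound treatment 24 h, 37°C, 5% CO2; technique: fluorescence imaging of beta-catenin antibody stain plus DAPI; measure: % activation, nuclear-to-cytoplasmic median beta-catenin signal ratio per cell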
ABCB1 block – inhibitors of human ABCB1 transporter, ABCG2 counter-screen; P08183; CCRF-Adr cells, JC-1 efflux, flow cytometry; inhibition, % at 6.6 µM; actives 0.067% (n = 190,000); in the data active = inhibition above about 40%;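 also: 0% = vehicle and 100% = reference inhibitor; higher value means more JC-1 retained so stronger ABCB1 efflux block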
ABCB1 confirm – confirmation of human ABCB1 transporter inhibitors, ABCG2 counter-screen; actives 7% (n = 270); inhibition, % at 6.6 µM; AID 1451; shares compounds with ABCG2 inh; CCRF-Adr cells, JC-1 efflux, flow cytometry;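 active = inhibition of pump activity above 50%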;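 also: 0% = DMSO and 100% = nicardipine full pump inhibition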
ABCG2 confirm – confirmation of human ABCG2 transporter inhibitors, ABCB1 counter-screen; AID 1453; shares compounds with ABCG2 inh; inhibition, % at 6.6 µM; actives 6% (n = 270); IgMXP3 cells, JC-1 efflux, flow cytometry;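 active = inhibition above 50%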;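 also: 0% = DMSO wells and 100% = nicardipine pump inhibitor wells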
IgMXP3 autofluor – IgMXP3 autofluorescence flag for ABCG2 confirmation | shares compounds with ABCG2 inh | IgMXP3 cells, compound autofluorescence 488/530 nm, flow; active compounds read high | fluorescence at 6.6 µM | actives 30% (n = 270) | AID 1480;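 active = fluorescence in ABCG2-expressing cells above the plate's control-well mean plus 3 SD, cut at about 15 in these data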;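 also: median cell fluorescence with compound minus that of DMSO-treated control cells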
CCRF-Adr fluor – CCRF-Adr autofluorescence flag for ABCB1 confirmation; shares compounds with ABCG2 inh; CCRF-Adr cells, compound autofluorescence 488/530 nm, flow cytometry; active compounds read high; fluorescence at 6.6 µM; actives 30% (n = 270);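 active = fluorescence beyond the plate control mean plus 3 SD, with a fluorescence-to-maximum score over 2, cut at about 25 in these data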
The depositor's hits bear a star. An excerpt weighted towards active compounds, which were near 1% of everything screened.

How did CCOc1ccc(NC(=O)c2cccc3c2C(=O)N(CCOC)C3)cc1 do in these assays?
MT stabilize HCS: 3; PKD1 kinase inh: -9; ABCG2 inh: 82*; ABCB1 block: 3; ABCB1 confirm: 9; ABCG2 confirm: 52*; IgMXP3 autofluor: 7.4; CCRF-Adr fluor: 12

Results for CCOC(=O)N1CCC(NC(=O)CCC(=O)N2CCOc3ccc(Cl)cc32)CC1 ?
MT stabilize HCS: 1; PKD1 kinase inh: -6; ABCG2 inh: 13; b-catenin transl: -1; ABCB1 block: 0

How did Cc1cc(N2CCCCC2)ccc1[N+](=O)[O-] do in these assays?
MT stabilize HCS: 1; PKD1 kinase inh: -16; ABCG2 inh: 84*; b-catenin transl: -1; ABCB1 block: 2; ABCB1 confirm: 1; ABCG2 confirm: 8; IgMXP3 autofluor: 0.76; CCRF-Adr fluor: 2.4

Results for Cc1ccc(S(=O)(=O)Oc2ccc(/C=C3/N=C(c4ccccc4)OC3=O)cc2)cc1 ?
MT stabilize HCS: 1; PKD1 kinase inh: -4; ABCG2 inh: -1; b-catenin transl: 0; ABCB1 block: 0

What do the screens show for `COc1ccc(/C=N/NC(=O)c2[nH]c3ccc(Br)cc3c2-c2ccccc2)c(C(=O)O)c1OC`?
b-catenin transl: 1

Results for CC[n+]1c(/C=C2\Sc3ccccc3N2C)ccc2cccc(C)c21 ?
MT stabilize HCS: 67; PKD1 kinase inh: -12; ABCG2 inh: 151*; b-catenin transl: 5; ABCB1 block: 30; ABCB1 confirm: -182; ABCG2 confirm: 18; IgMXP3 autofluor: 273*; CCRF-Adr fluor: 535*

How did O=C(Nc1ccccc1)Nc1nc(-c2ccc(F)cc2)cs1 do in these assays?
MT stabilize HCS: 3; PKD1 kinase inh: -6; ABCG2 inh: 81*; b-catenin transl: 4; ABCB1 block: 1; ABCB1 confirm: -1; ABCG2 confirm: 19; IgMXP3 autofluor: 1.1; CCRF-Adr fluor: 22

What do the screens show for `CCOC(=O)c1[nH]c2c(c1C)C(=O)CC(c1ccc(OC)c(OC)c1)C2` (configuration not stated)?
MT stabilize HCS: 4; PKD1 kinase inh: 2; ABCG2 inh: 0; b-catenin transl: -1; ABCB1 block: 0

How did OCCC#Cc1ccc(CN2CCN(Cc3ccccc3)C(CCO)C2)cc1 (configuration not stated) do in these assays?
MT stabilize HCS: 6; PKD1 kinase inh: -4; ABCG2 inh: 89*; b-catenin transl: 0; ABCB1 block: 14; ABCB1 confirm: 3; ABCG2 confirm: 4; IgMXP3 autofluor: 4.3; CCRF-Adr fluor: 13

Results for COC(=O)C1=C(C)NC(=O)CC1c1cc(Br)ccc1F (configuration not stated) ?
MT stabilize HCS: 1; PKD1 kinase inh: 0; ABCG2 inh: 3; ABCB1 block: 0

How did COCCn1c(C)cc(C(=O)CSc2nc(C)cc(C)c2C#N)c1C do in these assays?
MT stabilize HCS: 4; PKD1 kinase inh: -7; ABCG2 inh: 97*; b-catenin transl: -4; ABCB1 block: 3; ABCB1 confirm: 7; ABCG2 confirm: 29; IgMXP3 autofluor: 24*; CCRF-Adr fluor: 19

Results for CCOc1nc(-c2ccccc2)ccc1-c1noc(COC)n1 ?
MT stabilize HCS: 2; PKD1 kinase inh: -11; ABCG2 inh: 76; b-catenin transl: -1; ABCB1 block: 1; ABCB1 confirm: -1; ABCG2 confirm: 27; IgMXP3 autofluor: 4; CCRF-Adr fluor: 3.8

How did O=C(Nc1ccc(Cl)cc1C(F)(F)F)c1ccccc1 do in these assays?
MT stabilize HCS: 2; PKD1 kinase inh: 1; ABCG2 inh: 36; b-catenin transl: -1; ABCB1 block: 43*; ABCB1 confirm: 1; ABCG2 confirm: 9; IgMXP3 autofluor: 0.26; CCRF-Adr fluor: -3.4

What do the screens show for `CCOC(=O)c1sc2cc([N+](=O)[O-])cc(SCC(C)C)c2c1N`?
MT stabilize HCS: 1; PKD1 kinase inh: 7; ABCG2 inh: 60; b-catenin transl: 1; ABCB1 block: 32; ABCB1 confirm: 23; ABCG2 confirm: -7; IgMXP3 autofluor: 82*; CCRF-Adr fluor: 129*

Results for O=C1S/C(=C/c2ccc(N3CCOCC3)o2)C(=O)N1Cc1ccc(F)cc1 ?
MT stabilize HCS: 3; PKD1 kinase inh: -9; ABCG2 inh: 111*; b-catenin transl: 0; ABCB1 block: 7; ABCB1 confirm: 5; ABCG2 confirm: -10; IgMXP3 autofluor: 196*; CCRF-Adr fluor: 41*

How did CCOC(=O)Cc1c(C)nc2c(-c3ccccc3)c(C)[nH]n2c1=O do in these assays?
MT stabilize HCS: 3; PKD1 kinase inh: -12; ABCG2 inh: 0; ABCB1 block: 0

Results for CN1CCN(C(=O)c2cnn3c2NC(c2ccccc2)CC3C(F)(F)F)CC1 (configuration not stated) ?
MT stabilize HCS: 9; PKD1 kinase inh: -7; ABCG2 inh: 1; b-catenin transl: -2; ABCB1 block: 0

Results for CN(C)c1nc(OCCNC(=O)COc2ccc(Cl)cc2Cl)nc(N(C)C)n1 ?
MT stabilize HCS: 2; PKD1 kinase inh: -3; ABCG2 inh: 28; b-catenin transl: -6; ABCB1 block: 61*; ABCB1 confirm: 37; ABCG2 confirm: 41; IgMXP3 autofluor: -2.3; CCRF-Adr fluor: -5.1

Results for O=C1NC(c2ccc(-c3ccccc3[N+](=O)[O-])o2)C(C(=O)c2ccc(F)cc2)C(O)(C(F)(F)F)N1 (configuration not stated) ?
MT stabilize HCS: 6; PKD1 kinase inh: -8; ABCG2 inh: 88*; b-catenin transl: -2; ABCB1 block: 1; ABCB1 confirm: 9; ABCG2 confirm: 21; IgMXP3 autofluor: 15*; CCRF-Adr fluor: 13

Results for O=C(NCc1ccccn1)Nc1ccc(Cl)c(Cl)c1 ?
MT stabilize HCS: 3; PKD1 kinase inh: 3; ABCG2 inh: 70; b-catenin transl: -1; ABCB1 block: 1; ABCB1 confirm: 0; ABCG2 confirm: 23; IgMXP3 autofluor: -1.3; CCRF-Adr fluor: -2.1

What do the screens show for `Cc1ccc(C=Nc2ccccc2C(=O)Nc2ccccc2)cc1`?
MT stabilize HCS: 4; PKD1 kinase inh: -16; ABCG2 inh: 2; b-catenin transl: -2; ABCB1 block: 1

What do the screens show for `Cc1cc(=O)[nH]c(/N=C(\N)Nc2ccc(SC(F)F)cc2)n1`?
MT stabilize HCS: 3; PKD1 kinase inh: -5; ABCG2 inh: 4; b-catenin transl: -2; ABCB1 block: 0

What do the screens show for `COc1ccc(/C=C/C(=O)NC(=S)NNC(=O)c2ccco2)cc1OC`?
b-catenin transl: -1

Source: PubChem (several laboratories)
